ChEMBL document CHEMBL1212874, “Natural and semisynthetic azaphilones as a new scaffold for Hsp90 inhibitors” (Bioorg Med Chem, 2010)
Active and inactive are the calls of the source. The rule behind the calls is not given here.

Assays:
NCI-H460 = experiment: Antiproliferative activity against human NCI-H460 cells after 72 hrs; assay type: functional, cell-based; details: NCI-H460, 72 h
A-431 = experiment: Antiproliferative activity against human A431 cells after 72 hrs; assay type: functional, cell-based; details: A-431, 72 h
[1] = Antiproliferative activity against human JR8 cells after 72 hrs; assay type: functional, cell-based; details: JR8, 72 h
IGROV-1 [2] = experiment: Antiproliferative activity against human IGROV1 cells after 72 hrs; assay type: functional, cell-based; details: IGROV-1, 72 h
[3] = Inhibition of yeast full-length recombinant HSP90 ATPase activity expressed in Escherichia coli strain BL21(DE3) assessed as inorganic phosphate release after 3 hrs; set-up: species or system Saccharomyces cerevisiae
[4] = Binding affinity to HSP90 after 4 hrs by fluorescence polarization assay
Heat shock protein HSP90 [5] = biological target: T1, Heat shock protein HSP90 (Homo sapiens, UniProt P07900+P08238); experiment: Inhibition of HSP90 in human A431 cells assessed as down-regulation of Raf-1 protein at IC80 concentration after 24 hrs by immunoblotting; assay type: cell-based; details: A-431
How it was run: (§1)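 Cells seeded at 100,000 cells/mL, treated 24 h later for 24 h at the equitoxic IC80 concentration given per compound and cell line. Whole-cell extracts (40 µg) run on SDS-PAGE and immunoblotted. Actin was the loading control, and tubulin the loading control for EGFR.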

Heat shock protein HSP90 [6] = biological target: T1, Heat shock protein HSP90; experiment: Inhibition of HSP90 in human A431 cells assessed as down-regulation of survivin protein at IC80 concentration after 24 hrs by immunoblotting; assay type: cell-based; details: A-431; how it was run: as §1
Heat shock protein HSP90 [7] = biological target: T1, Heat shock protein HSP90; experiment: Inhibition of HSP90 in human A431 cells assessed as down-regulation of Cdk4 protein at IC80 concentration after 24 hrs by immunoblotting; assay type: cell-based; details: A-431; how it was run: as §1
Heat shock protein HSP90 [8] = biological target: T1, Heat shock protein HSP90; experiment: Inhibition of HSP90 in human A431 cells assessed as down-regulation of Akt protein at IC80 concentration after 24 hrs by immunoblotting; assay type: cell-based; details: A-431; how it was run: as §1
Heat shock protein HSP90 [9] = biological target: T1, Heat shock protein HSP90; experiment: Inhibition of HSP90 in human A431 cells assessed as down-regulation of EGFR protein at IC80 concentration after 24 hrs by immunoblotting; assay type: cell-based; details: A-431; how it was run: as §1
Heat shock protein HSP90 [10] = biological target: T1, Heat shock protein HSP90; experiment: Inhibition of HSP90 in human JR8 cells assessed as down-regulation of Raf-1 protein at IC80 concentration after 24 hrs by immunoblotting; assay type: cell-based; how it was run: as §1
Heat shock protein HSP90 [11] = biological target: T1, Heat shock protein HSP90; experiment: Inhibition of HSP90 in human JR8 cells assessed as down-regulation of survivin protein at IC80 concentration after 24 hrs by immunoblotting; assay type: cell-based; how it was run: as §1
Heat shock protein HSP90 [12] = biological target: T1, Heat shock protein HSP90; experiment: Inhibition of HSP90 in human JR8 cells assessed as down-regulation of Cdk4 protein at IC80 concentration after 24 hrs by immunoblotting; assay type: cell-based; how it was run: as §1
Heat shock protein HSP90 [13] = biological target: T1, Heat shock protein HSP90; experiment: Inhibition of HSP90 in human JR8 cells assessed as down-regulation of Akt protein at IC80 concentration after 24 hrs by immunoblotting; assay type: cell-based; how it was run: as §1
Heat shock protein HSP90 [14] = biological target: T1, Heat shock protein HSP90; experiment: Inhibition of HSP90 in human JR8 cells assessed as down-regulation of EGFR protein at IC80 concentration after 24 hrs by immunoblotting; assay type: cell-based; how it was run: as §1
Heat shock protein HSP90 [15] = biological target: T1, Heat shock protein HSP90; experiment: Inhibition of HSP90 in human IGROV1 cells assessed as down-regulation of Raf-1 protein at IC80 concentration after 24 hrs by immunoblotting; assay type: cell-based; details: IGROV-1; how it was run: as §1
Heat shock protein HSP90 [16] = biological target: T1, Heat shock protein HSP90; experiment: Inhibition of HSP90 in human IGROV1 cells assessed as down-regulation of survivin protein at IC80 concentration after 24 hrs by immunoblotting; assay type: cell-based; details: IGROV-1; how it was run: as §1
Heat shock protein HSP90 [17] = biological target: T1, Heat shock protein HSP90; experiment: Inhibition of HSP90 in human IGROV1 cells assessed as down-regulation of Cdk4 protein at IC80 concentration after 24 hrs by immunoblotting; assay type: cell-based; details: IGROV-1; how it was run: as §1
Heat shock protein HSP90 [18] = biological target: T1, Heat shock protein HSP90; experiment: Inhibition of HSP90 in human IGROV1 cells assessed as down-regulation of Akt protein at IC80 concentration after 24 hrs by immunoblotting; assay type: cell-based; details: IGROV-1; how it was run: as §1
Heat shock protein HSP90 [19] = biological target: T1, Heat shock protein HSP90; experiment: Inhibition of HSP90 in human A431 cells expressing p53 mutant assessed as down-regulation of p53 protein at IC80 concentration after 24 hrs by immunoblotting; assay type: cell-based; details: A-431; how it was run: as §1
Heat shock protein HSP90 [20] = biological target: T1, Heat shock protein HSP90; experiment: Inhibition of HSP90 in human A431 cells assessed as up-regulation of HSP70 protein at IC80 concentration after 24 hrs by immunoblotting; assay type: cell-based; details: A-431; how it was run: as §1
Heat shock protein HSP90 [21] = biological target: T1, Heat shock protein HSP90; experiment: Inhibition of HSP90 in human A431 cells assessed as reduction of Raf-1/Hsp90 precipitation at IC80 concentration after 4 hrs by co-immunoprecipitation analysis; assay type: cell-based; details: A-431
Heat shock protein HSP90 [22] = biological target: T1, Heat shock protein HSP90; experiment: Inhibition of HSP90 in human A431 cells assessed as reduction of Hsp70/Hsp90 precipitation at IC80 concentration after 4 hrs by co-immunoprecipitation analysis; assay type: cell-based; details: A-431
IGROV-1 [23] = experiment: Induction of apoptosis in human IGROV1 cells assessed as PARP1 cleavage at 11 uM after 48 hrs by Western blotting; assay type: functional, cell-based
How it was run: (§2)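 IGROV-1 cells treated with 11 µM compound for 24 or 48 h. Cells rinsed with ice-cold PBS containing 0.1 mM orthovanadate and lysed in hot sample buffer. 40 µg of total extract run on SDS-PAGE and blotted onto nitrocellulose. Probed for cleaved caspase-3 and PARP-1.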

IGROV-1 [24] = experiment: Induction of apoptosis in human IGROV1 cells assessed as activation of caspase 3 at 11 uM after 48 hrs by Western blotting; assay type: functional, cell-based; how it was run: as §2
IGROV-1 [25] = experiment: Antitumor activity against human IGROV1 cells xenografted in athymic Swiss nude mouse assessed as increase of mouse survival at 25 mg/kg, ip administered qd for 4 days/week for 2 weeks; assay type: functional, organism-based; set-up: dose 25 mg/kg
How it was run: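 Female athymic Swiss nude mice, 8–10 weeks old. IGROV-1 ovarian carcinoma was serially passaged ip as ascites, and 2.5 × 10^6 cells in 0.2 mL saline were injected ip. Dosing ip at 25 mg/kg daily, 4 days/week for 2 weeks, began the day after implant. End point was median survival time, reported as T/C% (treated/control MST × 100).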

Heat shock protein HSP90 [26] = biological target: T1, Heat shock protein HSP90; experiment: Inhibition of HSP90 in human A431 cells assessed as down-regulation of Akt protein after 24 hrs by immunoblotting; assay type: cell-based; details: a-431; how it was run: as §1
Heat shock protein HSP90 [27] = biological target: T1, Heat shock protein HSP90; experiment: Inhibition of HSP90 in human A431 cells assessed as down-regulation of EGFR protein after 24 hrs by immunoblotting; assay type: cell-based; details: a-431; how it was run: as §1
Heat shock protein HSP90 [28] = biological target: T1, Heat shock protein HSP90; experiment: Inhibition of HSP90 in human A431 cells assessed as down-regulation of Cdk4 protein after 24 hrs by immunoblotting; assay type: cell-based; details: a-431; how it was run: as §1
Heat shock protein HSP90 [29] = biological target: T1, Heat shock protein HSP90; experiment: Inhibition of HSP90 in human A431 cells assessed as down-regulation of survivin protein after 24 hrs by immunoblotting; assay type: cell-based; details: a-431; how it was run: as §1
[30] = Binding affinity to HSP90 by surface plasmon resonance analysis
Heat shock protein HSP90 [31] = biological target: T1, Heat shock protein HSP90; experiment: Inhibition of HSP90 in human A431 cells assessed as reduction of Raf-1/Hsp90 precipitation at 11 uM after 4 hrs by co-immunoprecipitation analysis; details: A-431
Heat shock protein HSP90 [32] = biological target: T1, Heat shock protein HSP90; experiment: Inhibition of HSP90 in human A431 cells assessed as reduction of Hsp70/Hsp90 precipitation at 11 uM after 4 hrs by co-immunoprecipitation analysis; details: A-431

In the case of CCC(C)/C=C/C=C/C=C/C(=O)/C=C(\O)C1=C2C=C3CC(CO)OC=C3C(=O)[C@]2(C)OC1=O (stereo not given in full) [BULGARIALACTONE B], the IC50 (NCI-H460) is reported as 50 µM, the IC50 (A-431) is reported as 5.53 µM and the IC80 (A-431) is reported as 11 µM. For the same compound, the IC50 [1] was 6.42 µM, the IC50 (IGROV-1 [2]) was 4.65 µM and the IC50 [3] was 9.87 µM. For the same compound, the IC50 [4] was 61.7 µM, the inhibition (Heat shock protein HSP90 [5]) was “Active” and the inhibition (Heat shock protein HSP90 [6]) was “Active”. For the same compound, the inhibition (Heat shock protein HSP90 [7]) was “Active”, the inhibition (Heat shock protein HSP90 [8]) was “Active” and the inhibition (Heat shock protein HSP90 [9]) was “Active”. The Raf-1 protein down-regulation (Heat shock protein HSP90 [10]) was “Active”, the inhibition (Heat shock protein HSP90 [11]) was “Active” and the inhibition (Heat shock protein HSP90 [12]) was “Active”. The inhibition (Heat shock protein HSP90 [13]) was “Active”, the inhibition (Heat shock protein HSP90 [14]) was “Active” and the inhibition (Heat shock protein HSP90 [15]) was “Active”. For the same compound, the inhibition (Heat shock protein HSP90 [16]) was “Active”, the inhibition (Heat shock protein HSP90 [17]) was “Active” and the inhibition (Heat shock protein HSP90 [18]) was “Active”. For the same compound, the inhibition (Heat shock protein HSP90 [19]) was “Active”, the inhibition (Heat shock protein HSP90 [20]) was “inactive” and the inhibition (Heat shock protein HSP90 [21]) was “Active”. The inhibition (Heat shock protein HSP90 [22]) was “Active”, the inhibition (IGROV-1 [23]) was “Active” and the inhibition (IGROV-1 [24]) was “Active”. For the same compound, the Activity (IGROV-1 [25]) was “Active”, the EC50 (Heat shock protein HSP90 [26]) was 16.8 µM and the EC50 (Heat shock protein HSP90 [27]) was 11 µM. The EC50 (Heat shock protein HSP90 [28]) was 8.49 µM, the EC50 (Heat shock protein HSP90 [29]) was 11 µM and the Kd [30] was 1.3 nM. For the same compound, the inhibition (Heat shock protein HSP90 [31]) was “Active” and the inhibition (Heat shock protein HSP90 [32]) was “Active”.
